Laboratory results reported in ChEMBL document CHEMBL1155079, “N-Hydroxypyrazolyl glycine derivatives as selective N-methyl-D-aspartic acid receptor ligands” (J Med Chem, 2008).
Calls of active or inactive are those of the source. The calls are words filed in the database; no cut-off is given here.

Tests used:
[1] = target: Glutamate NMDA receptor; Grin1/Grin2b (Rattus norvegicus) (UniProt P35439+Q00960); experiment: Activity at rat recombinant NR1/NR2B receptor expressed in Xenopus oocytes by two voltage clamp electrophysiology relative to glutamate; format: cell-based; settings: Oocyte
How it was run: (§1)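 Two-electrode voltage clamp on Xenopus oocytes injected with cRNA for NR1 plus the named NR2 subunit. Holding potential −60 to −40 mV. Continuous perfusion at 23 °C with 90 NaCl, 0.5 BaCl2, 1 KCl, 0.01 EDTA, 10 HEPES (mM), pH 7.6, with 20 μM glycine present throughout. Concentration–response data from each oocyte fitted to the Hill equation; mean ± SEM of logEC50 and nH. Relative Imax = fitted agonist Imax / maximal glutamate response in the same recording.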

Glutamate NMDA receptor = experiment: Displacement of [3H]CGP39653 from NMDA receptor in rat cortical synaptosome; format: tissue-based, Brain
[2] = target: Glutamate NMDA receptor; Grin1/Grin2b (Rattus norvegicus, UniProt P35439+Q00960); experiment: Activity at rat recombinant NR1/NR2B receptor expressed in Xenopus oocytes assessed as effect on glutamate-induced current by two voltage clamp electrophysiology; format: cell-based, Oocyte
How it was run: as §1, with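 “nH.” for “nH. Relative Imax = fitted agonist Imax / maximal glutamate response in the same recording.”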

[3] = Displacement of [3H]AMPA from AMPA receptor in rat cortical synaptosome; format: tissue-based, Brain
How it was run: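 Binding to rat cortical synaptosome membranes using 5 nM [3H]AMPA (45.5 Ci/mmol) as radioligand.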

[4] = Displacement of [3H]KAIN from KA receptor in rat cortical synaptosome; format: tissue-based, Brain
[5] = target: Ionotropic glutamate receptor NMDA 1/2D (Rattus norvegicus) (UniProt P35439+Q62645); experiment: Activity at rat NR1/NR2D receptor expressed in Xenopus oocytes by two voltage clamp electrophysiology relative to glutamate; format: cell-based; settings: Oocyte; how it was run: as §1
[6] = target: Ionotropic glutamate receptor NMDA 1/2D (Rattus norvegicus, UniProt P35439+Q62645); experiment: Activity at rat NR1/NR2D receptor expressed in Xenopus oocytes assessed as effect on glutamate-induced current by two voltage clamp electrophysiology; format: cell-based, Oocyte
How it was run: as §1, with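 “nH.” for “nH. Relative Imax = fitted agonist Imax / maximal glutamate response in the same recording.”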

[7] = target: T1, Glutamate NMDA receptor; Grin1/Grin2a (Rattus norvegicus) (UniProt P35439+Q00959); experiment: (§2) Activity at rat recombinant NR1/NR2A receptor expressed in Xenopus oocytes assessed as effect on glutamate-induced current by two voltage clamp electrophysiology; format: cell-based; settings: Oocyte
How it was run: as §1, with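 “nH.” for “nH. Relative Imax = fitted agonist Imax / maximal glutamate response in the same recording.”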

[8] = target: Glutamate NMDA receptor; Grin1/Grin2c (Rattus norvegicus) (UniProt P35439+Q00961); experiment: Activity at rat recombinant NR1/NR2C receptor expressed in Xenopus oocytes by two voltage clamp electrophysiology relative to glutamate; format: cell-based; settings: Oocyte; how it was run: as §1
[9] = target: Glutamate NMDA receptor; Grin1/Grin2c (Rattus norvegicus, UniProt P35439+Q00961); experiment: Activity at rat recombinant NR1/NR2C receptor expressed in Xenopus oocytes assessed as effect on glutamate-induced current by two voltage clamp electrophysiology; format: cell-based, Oocyte
How it was run: as §1, with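 “nH.” for “nH. Relative Imax = fitted agonist Imax / maximal glutamate response in the same recording.”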

[10] = target: T1, Glutamate NMDA receptor; Grin1/Grin2a (Rattus norvegicus); experiment: Activity at rat recombinant NR1/NR2A receptor expressed in Xenopus oocytes by two voltage clamp electrophysiology relative to glutamate; format: cell-based; settings: Oocyte; how it was run: as §1
[11] = target: Glutamate NMDA receptor; Grin1/Grin2a (Rattus norvegicus, UniProt P35439+Q00959); experiment: as §2; format: cell-based, Oocyte
How it was run: as §1, with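 “nH.” for “nH. Relative Imax = fitted agonist Imax / maximal glutamate response in the same recording.”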

Row | SMILES | Imax [1] | Ki (Glutamate NMDA receptor) | EC50 [2] | IC50 [3] | IC50 [4] | Imax [5] | EC50 [6] | Activity [7] | Imax [8] | EC50 [9] | Activity [10] | EC50 [11] | Imax [10]
1 | N[C@@H](C(=O)O)c1c(Cl)cnn1O | 0.33 | 2.9 µM | 58 µM | – | – | – | – | – | – | – | – | – | –
2 | N[C@@H](C(=O)O)c1ccnn1O | 0.61 | 2.2 µM | 14 µM | > 100 µM | > 100 µM | – | – | – | – | – | – | – | –
3 | N[C@H](C(=O)O)c1ccnn1O | – | > 100 µM | – | > 100 µM | > 100 µM | – | – | – | – | – | – | – | –
4 | CC(C)c1cnn(O)c1C(N)C(=O)O (racemic) | – | 20 µM | – | > 100 µM | > 100 µM | – | – | – | – | – | – | – | –
5 | CCCc1cnn(O)c1C(N)C(=O)O (racemic) | 0.06 | 14 µM | 105 µM | > 100 µM | > 100 µM | 0.37 | 153 µM | inactive | 0.22 | 429 µM | inactive | – | –
6 | CCc1cnn(O)c1[C@H](N)C(=O)O | – | > 100 µM | – | > 100 µM | > 100 µM | – | – | – | – | – | – | – | –
7 | CC(C)c1cnn(O)c1[C@@H](N)C(=O)O | – | 13 µM | – | > 100 µM | > 100 µM | – | – | – | – | – | – | – | –
8 | NC(C(=O)O)c1ccnn1O (racemic) | 0.58 | 10 µM | 48 µM | > 100 µM | > 100 µM | – | – | – | 0.52 | 54 µM | – | 82 µM | 0.45
9 | Cc1cnn(O)c1[C@@H](N)C(=O)O | 0.23 | 2.2 µM | 36 µM | > 100 µM | > 100 µM | – | – | – | – | – | – | – | –
10 | CCc1cnn(O)c1[C@@H](N)C(=O)O | 0.46 | 4.4 µM | 34 µM | > 100 µM | > 100 µM | – | – | – | – | – | – | – | –
11 | CCCc1cnn(O)c1[C@H](N)C(=O)O | – | > 100 µM | – | > 100 µM | > 100 µM | – | – | – | – | – | – | – | –
12 | Cc1cnn(O)c1[C@H](N)C(=O)O | – | > 100 µM | – | > 100 µM | > 100 µM | – | – | – | – | – | – | – | –
13 | CCCc1cnn(O)c1[C@@H](N)C(=O)O | 0.09 | 6.9 µM | 63 µM | > 100 µM | > 100 µM | – | – | – | – | – | – | – | –
14 | CCc1cnn(O)c1C(N)C(=O)O (racemic) | 0.45 | 13 µM | 68 µM | > 100 µM | > 100 µM | 0.7 | 43 µM | – | 0.52 | 91 µM | – | 47 µM | 0.05
15 | N[C@H](C(=O)O)c1c(Cl)cnn1O | – | 25 µM | – | > 100 µM | > 100 µM | – | – | – | – | – | – | – | –
16 | CC(C)c1cnn(O)c1[C@H](N)C(=O)O | – | > 100 µM | – | > 100 µM | > 100 µM | – | – | – | – | – | – | – | –
17 | CN[C@H](CC(=O)O)C(=O)O [N-METHYL-D-ASPARTIC ACID (NMDA)] | 0.77 | – | 22 µM | – | – | 0.8 | 8.3 µM | – | 0.73 | 23 µM | – | 75 µM | 0.9
18 | NC(C(=O)O)c1c(Cl)cnn1O (racemic) | 0.29 | 2.9 µM | 149 µM | > 100 µM | > 100 µM | 0.73 | 152 µM | – | 0.55 | 255 µM | – | 565 µM | 0.07
19 | Cc1cnn(O)c1C(N)C(=O)O (racemic) | – | 22 µM | – | > 100 µM | > 100 µM | – | – | – | – | – | – | – | –
